Marks after values point to notes of the source that are not given here.
Columns and labels:
[1] = tested on: coagulation in hemostasis; assay: Anticoagulant activity, activated partial thromboplastin time; type: biochemical; conditions: value (range), n = 6
How it was run: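 APTT was measured turbidimetrically on a hemocoagulometer using centrifuged citrated blood. Change is given as percent of control with a range in parentheses, n = 6. Significance was tested against control and reference drugs at p ≤ 0.05 or p ≤ 0.001.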

[2] = tested on: collagen-induced platelet aggregation; assay: Collagen-induced platelet aggregation; type: cell-based
How it was run: (§1)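 Citrated blood was centrifuged, and platelet aggregation was recorded on an aggregometer using a published method. Collagen induced the latent period; ADP induced maximum amplitude and aggregation rate. Changes are given as percent of control, n = 6. Significance was tested against control and reference drugs at p ≤ 0.05 or p ≤ 0.001.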

[3] = tested on: ADP-induced platelet aggregation; assay: ADP-induced platelet aggregation; type: cell-based; conditions: pro-aggregation activity versus etamsylate
How it was run: as §1

| Compound | APTT (activated partial thromboplastin time) [1] | Effect on latent period (in words) [2] | Platelet aggregation activity relative to etamsylate [3] |
| --- | --- | --- | --- |
| CC(=O)Oc1ccccc1C(=O)O [Acetylsalicylic acid, reference compound] | +1.1 (0.5–1.9)^e percent of control | – | – |
| C[N+](C)(C)CC(=O)NN=C1C(=O)N(CCn2cnc3c(N)ncnc32)c2ccccc21.[Cl-] [Compound 3a, 2-(2-{1-[2-(6-Amino-9H-purin-9-yl)ethyl]-2-oxo-2,3-dihydro-1H-indol-3-ylidene}hydrazinyl)-N,N,N-trimethyl-2-oxoethan-1-aminium chloride] | +3.7 (2.9–5.4)^e percent of control | – | – |
| Cc1ccc2c(c1)C(=NNC(=O)C[N+](C)(C)C)C(=O)N2CCn1cnc2c(N)ncnc21.[Cl-] [Compound 3b, 2-(2-{1-[2-(6-Amino-9H-purin-9-yl)ethyl]-5-methyl-2-oxo-2,3-dihydro-1H-indol-3-ylidene}hydrazinyl)-N,N,N-trimethyl-2-oxoethan-1-aminium chloride] | +6.5 (4.9–8.3)^c,e percent of control | – | – |
| CCc1ccc2c(c1)C(=NNC(=O)C[n+]1ccccc1)C(=O)N2CCn1cnc2c(N)ncnc21.[Cl-] [Compound 3c, 1-[2-(2-{1-[2-(6-Amino-9H-purin-9-yl)ethyl]-5-ethyl-2-oxo-2,3-dihydro-1H-indol-3-ylidene}hydrazinyl)-2-oxoethyl]pyridinium chloride] | +5.3 (4.1–9.6)^c,e percent of control | – | – |
| Cc1ccc2c(c1)C(=NNC(=O)C[n+]1cccc(C)c1C)C(=O)N2CCn1cnc2c(N)ncnc21.[Br-] [Compound 3d, 1-[2-(2-{1-[2-(6-Amino-9H-purin-9-yl)ethyl]-5-methyl-2-oxo-2,3-dihydro-1H-indol-3-ylidene}hydrazinyl)-2-oxoethyl]-2,3-dimethylpyridinium bromide] | +2.5 (1.8–4.3)^e percent of control | – | – |
| Cn1c(=O)c2c(ncn2CCN2C(=O)C(=NNC(=O)C[N+](C)(C)C)c3ccccc32)n(C)c1=O.[Cl-] [Compound 4a, 2-[2-(1-{2-[1,3-Dimethyl-2,6-dioxo-2,3-dihydro-1H-purin-7(6H)-yl]ethyl}-2-oxo-2,3-dihydro-1H-indol-3-ylidene)hydrazinyl]-N,N,N-trimethyl-2-oxoethan-1-aminium chloride] | +8.4 (7.3–10.4)^c,e percent of control | – | – |
| Cc1ccc2c(c1)C(=NNC(=O)C[N+](C)(C)C)C(=O)N2CCn1cnc2c1c(=O)n(C)c(=O)n2C.[Cl-] [Compound 4b, 2-[2-(1-{2-[1,3-Dimethyl-2,6-dioxo-2,3-dihydro-1H-purin-7(6H)-yl]ethyl}-5-methyl-2-oxo-2,3-dihydro-1H-indol-3-ylidene)hydrazinyl]-N,N,N-trimethyl-2-oxoethan-1-aminium chloride] | +7.3 (5.6–9.4)^c,e percent of control | without affecting the latent period | more than twofold |
| Sodium heparin [reference compound] | +20.3 (19.7–21.4)^d percent of control | – | – |

Source: article PMC9007260 (Russian Journal of Organic Chemistry, 2022)
